Test results as given in ChEMBL document CHEMBL1153592, “1,8-Naphthyridine-3-carboxamide derivatives with anticancer and anti-inflammatory activity” (Eur J Med Chem, 2009).
pIC50: −log10 of the molar value. The source made the active and inactive calls. The rule behind the calls is not given here.

Columns and labels:
MIA PaCa-2 [1] = experiment: Cytotoxicity against human MIAPaCa2 cells after 72 hrs by MTT assay; assay type: functional, cell-based; conditions: MIA PaCa-2, 72 h
HBL-100 [2] = experiment: Cytotoxicity against human HBL100 cells after 72 hrs by MTT assay; assay type: functional, cell-based; conditions: HBL-100, 72 h
[3] = Antiinflammatory activity in C57BL/6 mouse DC assessed as inhibition of LPS-induced IL1-beta production at 0.1 ug/ml after 24 hrs by ELISA; assay type: functional
In short: (§1)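 Dendritic cells grown from femoral bone marrow of 8–12-week-old C57BL/6 mice in RPMI-1640 with 10% FBS and 20 ng/ml rmGM-CSF at 37 °C, 5% CO2. Day-6 immature DCs were stimulated with 10 ng/ml LPS plus compound for 24 h. Supernatant cytokine/chemokine measured by ELISA (pg/ml); % change = (B−A)/A×100, versus LPS-stimulated DCs alone.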

K562 [4] = experiment: Cytotoxicity against human K562 cells after 72 hrs by MTT assay; assay type: functional, cell-based; conditions: K562, 72 h
ECV-304 [5] = experiment: Cytotoxicity against human ECV304 cells after 72 hrs by MTT assay; assay type: functional, cell-based; conditions: Homo sapiens, ECV-304, 72 h; read-out: IC50
PA-1 [6] = experiment: Cytotoxicity against human PA1 cells after 72 hrs by MTT assay; assay type: functional, cell-based; conditions: PA-1, 72 h
SW-620 [7] = experiment: Cytotoxicity against human SW620 cells after 72 hrs by MTT assay; assay type: functional, cell-based; conditions: SW-620, 72 h
KB [8] = experiment: Cytotoxicity against human KB cells after 72 hrs by MTT assay; assay type: functional, cell-based
[9] = Cytotoxicity against mouse NIH/3T3 cells after 72 hrs by MTT assay; assay type: cell-based, NIH3T3; conditions: for pIC50: Mus musculus, NIH3T3, 72 h, read-out: IC50; for IC50: nih3t3
[10] = Antiinflammatory activity in C57BL/6 mouse DC assessed as inhibition of LPS-induced IL-6 production at 0.1 ug/ml after 24 hrs by ELISA; assay type: functional; in short: as §1
DU-145 [11] = experiment: Cytotoxicity against human DU145 cells after 72 hrs by MTT assay; assay type: functional, cell-based; conditions: DU-145, 72 h
A549 [12] = experiment: Cytotoxicity against human A549 cells after 72 hrs by MTT assay; assay type: functional, cell-based; conditions: A549, 72 h
[13] = Antiinflammatory activity in C57BL/6 mouse DC assessed as inhibition of LPS-induced IL1-beta production at 1 ug/ml after 24 hrs by ELISA; assay type: functional; in short: as §1
[14] = Antiinflammatory activity in C57BL/6 mouse DC assessed as inhibition of LPS-induced IL-6 production at 1 ug/ml after 24 hrs by ELISA; assay type: functional; in short: as §1
K562 [15] = experiment: Cytotoxicity against human K562 cells at 10 uM after 72 hrs by MTT assay; assay type: functional, cell-based
In short: (§2)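 Three-day MTT screen with 5000–10,000 cells/well and 72 h compound exposure at the top screening concentration. After 3 h of MTT uptake, lysis with 10% SDS–0.01 N HCl, then A540 read after 1 h. % cytotoxicity = (1 − X/R1)×100, where X is treated minus blank absorbance and R1 is untreated control absorbance.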

KB [16] = experiment: Cytotoxicity against human KB cells at 10 uM after 72 hrs by MTT assay; assay type: functional, cell-based; in short: as §2
A549 [17] = experiment: Cytotoxicity against human A549 cells at 10 uM after 72 hrs by MTT assay; assay type: functional, cell-based; in short: as §2
MIA PaCa-2 [18] = experiment: Cytotoxicity against human MIAPaCa2 cells at 10 uM after 72 hrs by MTT assay; assay type: functional, cell-based; in short: as §2
ECV-304 [19] = experiment: Cytotoxicity against human ECV304 cells at 10 uM after 72 hrs by MTT assay; assay type: functional, cell-based; in short: as §2
PA-1 [20] = experiment: Cytotoxicity against human PA1 cells at 10 uM after 72 hrs by MTT assay; assay type: functional, cell-based; in short: as §2
DU-145 [21] = experiment: Cytotoxicity against human DU145 cells at 10 uM after 72 hrs by MTT assay; assay type: functional, cell-based; in short: as §2
SW-620 [22] = experiment: Cytotoxicity against human SW620 cells at 10 uM after 72 hrs by MTT assay; assay type: functional, cell-based; in short: as §2
HBL-100 [23] = experiment: Cytotoxicity against human HBL100 cells at 10 uM after 72 hrs by MTT assay; assay type: functional, cell-based; in short: as §2
[24] = Cytotoxicity against mouse NIH/3T3 cells at 10 uM after 72 hrs by MTT assay; assay type: cell-based; conditions: nih3t3, 72 h; in short: as §2

Structure (SMILES)	pIC50 (MIA PaCa-2 [1])	pIC50 (HBL-100 [2])	inhibition (INH) [3] [%]	pIC50 (K562 [4])	pIC50 (ECV-304 [5])	pIC50 (PA-1 [6])	pIC50 (SW-620 [7])	pIC50 (KB [8])	pIC50 [9]	inhibition (INH) [10] [%]	pIC50 (DU-145 [11])	pIC50 (A549 [12])	inhibition (INH) [13] [%]	inhibition (INH) [14] [%]	IC50 [9]	Activity (K562 [15])	Activity (KB [16])	Activity (A549 [17])	Activity (MIA PaCa-2 [18])	Activity (ECV-304 [19])	further results
C#CCn1cc(C(=O)NC(CC(=O)NC2CCCC2)c2ccccc2)c(=O)c2ccc(Cl)nc21 (stereo not given)	5.62	5.49	82	5.17	5.11	5.96	5.57	< 5.00	5.36	79.8	< 5.00	5.02	18.1	81.7	–	–	–	–	–	–	–
C#CCn1cc(C(=O)NC(C(=O)Nc2ccccc2)c2ccccc2)c(=O)c2cccnc21 (stereo not given)	< 5.00	< 5.00	39.9	< 5.00	< 5.00	5.05	< 5.00	5.52	–	79.3	5.06	< 5.00	64.6	79.3	Not Active	–	–	–	–	–	–
C#CCn1cc(C(=O)NC(C(=O)NC2CCCC2)c2ccccc2)c(=O)c2ccc(Cl)nc21 (stereo not given)	–	–	–	–	–	–	–	–	–	–	–	–	–	–	–	inactive	inactive	inactive	inactive	inactive	Activity (PA-1 [20]): inactive; Activity (DU-145 [21]): inactive; Activity (SW-620 [22]): inactive; Activity (HBL-100 [23]): inactive; Activity [24]: Not Active
C#CCn1cc(C(=O)NC(C(=O)NC2CCCC2)c2ccccc2)c(=O)c2cccnc21 (stereo not given)	< 5.00	< 5.00	–	< 5.00	< 5.00	< 5.00	< 5.00	5.35	–	–	< 5.00	< 5.00	–	–	Not Active	–	–	–	–	–	–
C#CCn1cc(C(=O)NC(C(=O)Nc2ccccc2)c2ccccc2)c(=O)c2cc(F)c(N3CCCC3)nc21 (stereo not given)	–	–	–	–	–	–	–	–	–	–	–	–	–	–	–	inactive	inactive	inactive	inactive	inactive	Activity (PA-1 [20]): inactive; Activity (DU-145 [21]): inactive; Activity (SW-620 [22]): inactive; Activity (HBL-100 [23]): inactive; Activity [24]: Not Active
C#CCn1cc(C(=O)NC(CC(=O)Nc2ccccn2)c2ccccc2)c(=O)c2ccc(Cl)nc21 (stereo not given)	< 5.00	< 5.00	57.3	5.23	< 5.00	5.77	5.54	5.28	–	78.2	5.31	< 5.00	82	82.9	Not Active	–	–	–	–	–	–
C#CCn1cc(C(=O)NC(CC(=O)NC2CCCCC2)c2ccccc2)c(=O)c2cccnc21 (stereo not given)	–	–	–	–	–	–	–	–	–	–	–	–	–	–	–	inactive	inactive	inactive	inactive	inactive	Activity (PA-1 [20]): inactive; Activity (DU-145 [21]): inactive; Activity (SW-620 [22]): inactive; Activity (HBL-100 [23]): inactive; Activity [24]: Not Active
C#CCn1cc(C(=O)NC(CC(=O)Nc2ccccn2)c2ccccc2)c(=O)c2cc(F)c(Cl)nc21 (stereo not given)	< 5.00	< 5.00	83.4	< 5.00	< 5.00	< 5.00	5.64	5.64	5.38	75.5	5.68	< 5.00	109.6	99.1	–	–	–	–	–	–	–
C#CCn1cc(C(=O)NC(CC(=O)NC2CCCC2)c2ccccc2)c(=O)c2cc(F)c(Cl)nc21 (stereo not given)	5.36	5.70	83.4	5.14	5.29	6.17	5.68	5.31	5.62	80.1	< 5.00	5.21	102	100	–	–	–	–	–	–	–
